ChEMBL document CHEMBL4376872, “Scaffold Hopping of Natural Product Evodiamine: Discovery of a Novel Antitumor Scaffold with Excellent Potency against Colon Cancer” (J Med Chem, 2020)
Active and inactive are the calls of the source. The calls are words filed in the database; no cut-off is given here.

Legend:
[1] = test system: NCI-H446; assay: Antiproliferative activity against human NCI-H446 cells assessed as reduction in cell viability incubated for 72 hrs by CCK8 assay; format: functional, cell-based; conditions: NCI-H446, 72 h
[2] = test system: HCT-116; assay: Antiproliferative activity against human HCT116 cells assessed as reduction in cell viability incubated for 72 hrs by CCK8 assay; format: functional, cell-based; conditions: HCT-116, 72 h
[3] = target: T1, DNA topoisomerase 1 (Escherichia coli (strain K12)) (UniProt P06612); assay: Poison activity at Escherichia coli Top1 assessed as increase in […] band intensity at 100 uM using supercoiled pUC19 plasmid DNA as substrate incubated for 30 mins by agarose gel electrophoresis analysis
T1 sequence (whole entry): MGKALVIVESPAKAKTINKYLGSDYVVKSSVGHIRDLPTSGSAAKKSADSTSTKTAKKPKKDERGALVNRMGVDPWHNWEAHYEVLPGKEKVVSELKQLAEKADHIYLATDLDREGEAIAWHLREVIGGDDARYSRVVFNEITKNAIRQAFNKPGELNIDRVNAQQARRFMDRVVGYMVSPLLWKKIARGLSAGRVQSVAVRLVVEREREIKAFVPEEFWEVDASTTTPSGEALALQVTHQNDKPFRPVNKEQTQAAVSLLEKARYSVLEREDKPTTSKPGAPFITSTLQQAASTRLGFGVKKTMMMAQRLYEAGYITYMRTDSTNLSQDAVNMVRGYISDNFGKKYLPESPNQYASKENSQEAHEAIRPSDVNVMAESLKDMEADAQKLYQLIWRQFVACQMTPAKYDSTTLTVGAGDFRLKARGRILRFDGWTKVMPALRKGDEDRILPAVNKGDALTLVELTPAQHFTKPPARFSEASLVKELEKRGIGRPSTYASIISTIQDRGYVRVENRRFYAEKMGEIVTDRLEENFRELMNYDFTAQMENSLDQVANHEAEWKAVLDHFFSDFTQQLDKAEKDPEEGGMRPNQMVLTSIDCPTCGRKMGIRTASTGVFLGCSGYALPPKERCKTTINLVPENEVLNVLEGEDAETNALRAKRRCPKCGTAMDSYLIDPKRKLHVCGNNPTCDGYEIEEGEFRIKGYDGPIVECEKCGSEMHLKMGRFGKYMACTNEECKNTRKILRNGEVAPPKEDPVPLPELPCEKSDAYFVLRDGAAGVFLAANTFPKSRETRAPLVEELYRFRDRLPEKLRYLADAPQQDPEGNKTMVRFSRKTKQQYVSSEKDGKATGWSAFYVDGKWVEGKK
Procedure, shortened: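 Supercoiled pUC19 plasmid DNA incubated with Top1 and test compound at 100, 50, 25 and 12.5 μM. Lanes: DNA alone, DNA + Top1, and DNA + Top1 + camptothecin (100 μM) as reference. Products resolved on gel to follow Top1-mediated relaxation.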

[4] = Antiproliferative activity against human MV-3 cells assessed as reduction in cell viability incubated for 72 hrs by CCK8 assay; format: functional, cell-based; conditions: MV-3, 72 h
[5] = test system: PC-3; assay: Antiproliferative activity against human PC3 cells assessed as reduction in cell viability incubated for 72 hrs by CCK8 assay; format: functional, cell-based; conditions: PC-3, 72 h
[6] = test system: MDA-MB-435; assay: Antiproliferative activity against human MDA-MB-435 cells assessed as reduction in cell viability incubated for 72 hrs by CCK8 assay; format: functional, cell-based; conditions: MDA-MB-435, 72 h
[7] = test system: K562; assay: Antiproliferative activity against human K562 cells assessed as reduction in cell viability incubated for 72 hrs by CCK8 assay; format: functional, cell-based; conditions: K562, 72 h
[8] = test system: A549; assay: Antiproliferative activity against human A549 cells assessed as reduction in cell viability incubated for 72 hrs by CCK8 assay; format: functional, cell-based; conditions: A549, 72 h
[9] = Antiproliferative activity against human SW579 cells assessed as reduction in cell viability incubated for 72 hrs by CCK8 assay; format: functional, cell-based; conditions: SW579, 72 h
[10] = test system: SK-HEP1; assay: Antiproliferative activity against human SKHEP1 cells assessed as reduction in cell viability incubated for 72 hrs by CCK8 assay; format: functional, cell-based; conditions: SK-HEP1, 72 h
[11] = test system: BEL-7404 tumor cell line; assay: Antiproliferative activity against human Bel7404 cells assessed as reduction in cell viability incubated for 72 hrs by CCK8 assay; format: functional, cell-based; conditions: BEL-7404, 72 h
[12] = target: DNA topoisomerase 2-alpha (Homo sapiens) (UniProt P11388); assay: Inhibition of human Top2alpha assessed as decrease in relaxation of supercoiled pBR322 plasmid DNA at 100 uM using supercoiled pBR322 plasmid DNA as substrate incubated for 30 mins by agarose gel electrophoresis analysis
[13] = target: T1, DNA topoisomerase 1 (Escherichia coli (strain K12)); assay: Inhibition of Escherichia coli Top1 assessed as decrease in relaxation of supercoiled pBR322 plasmid DNA at 100 uM using supercoiled pBR322 plasmid DNA as substrate incubated for 15 mins by agarose gel electrophoresis analysis

Chain of DNA topoisomerase 2-alpha (Homo sapiens) (P11388 whole entry): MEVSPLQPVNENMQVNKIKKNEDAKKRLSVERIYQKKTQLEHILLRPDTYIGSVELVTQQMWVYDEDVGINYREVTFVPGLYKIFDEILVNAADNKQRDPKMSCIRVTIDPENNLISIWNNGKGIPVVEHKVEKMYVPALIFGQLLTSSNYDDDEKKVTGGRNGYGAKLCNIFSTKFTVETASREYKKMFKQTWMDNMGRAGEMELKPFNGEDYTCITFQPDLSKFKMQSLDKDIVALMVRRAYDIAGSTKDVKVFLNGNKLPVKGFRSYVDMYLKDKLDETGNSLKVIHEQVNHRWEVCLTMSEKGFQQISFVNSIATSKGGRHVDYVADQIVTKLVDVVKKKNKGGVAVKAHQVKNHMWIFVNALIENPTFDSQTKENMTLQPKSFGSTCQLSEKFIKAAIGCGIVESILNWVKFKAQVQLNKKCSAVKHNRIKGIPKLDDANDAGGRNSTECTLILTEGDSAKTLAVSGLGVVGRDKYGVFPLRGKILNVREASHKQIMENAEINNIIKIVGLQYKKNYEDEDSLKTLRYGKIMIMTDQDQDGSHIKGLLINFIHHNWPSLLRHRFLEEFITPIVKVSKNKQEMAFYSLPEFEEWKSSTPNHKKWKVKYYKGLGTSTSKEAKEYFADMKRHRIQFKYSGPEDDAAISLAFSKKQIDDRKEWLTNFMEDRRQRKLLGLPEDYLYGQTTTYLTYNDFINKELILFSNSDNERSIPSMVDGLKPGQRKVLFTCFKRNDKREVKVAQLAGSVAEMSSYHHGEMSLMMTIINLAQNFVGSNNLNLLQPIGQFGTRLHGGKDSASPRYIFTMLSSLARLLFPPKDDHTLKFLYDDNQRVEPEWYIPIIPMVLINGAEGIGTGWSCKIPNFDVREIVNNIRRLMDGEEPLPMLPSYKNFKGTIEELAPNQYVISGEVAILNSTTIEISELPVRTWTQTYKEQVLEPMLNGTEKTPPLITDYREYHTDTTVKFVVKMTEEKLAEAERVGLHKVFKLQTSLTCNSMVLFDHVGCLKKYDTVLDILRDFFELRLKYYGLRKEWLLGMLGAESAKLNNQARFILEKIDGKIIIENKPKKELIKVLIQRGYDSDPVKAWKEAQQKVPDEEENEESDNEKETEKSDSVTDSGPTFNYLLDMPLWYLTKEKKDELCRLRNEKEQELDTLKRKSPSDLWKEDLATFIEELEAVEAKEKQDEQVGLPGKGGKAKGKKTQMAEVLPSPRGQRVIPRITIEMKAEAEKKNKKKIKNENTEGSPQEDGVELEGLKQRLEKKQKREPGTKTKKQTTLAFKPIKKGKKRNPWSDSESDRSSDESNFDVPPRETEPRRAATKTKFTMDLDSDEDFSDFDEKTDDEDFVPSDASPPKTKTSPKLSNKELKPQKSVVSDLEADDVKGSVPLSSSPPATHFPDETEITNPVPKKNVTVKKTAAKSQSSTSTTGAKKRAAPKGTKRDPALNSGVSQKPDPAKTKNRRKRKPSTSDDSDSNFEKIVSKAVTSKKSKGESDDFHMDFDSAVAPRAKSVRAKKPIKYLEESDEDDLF

| SMILES | IC50 [2] | IC50 [6] | IC50 [8] | also measured |
| --- | --- | --- | --- | --- |
| CC[C@@]1(O)C(=O)OCc2c1cc1n(c2=O)Cc2cc3ccccc3nc2-1 [CAMPTOTHECIN] | 0.02 µM | 2.7 µM | 2.8 µM | IC50 [1]: > 200 µM; Activity [3]: Active; IC50 [4]: 3 nM; IC50 [5]: 2400 nM; IC50 [7]: < 3 nM; IC50 [9]: 700 nM; IC50 [10]: 900 nM; IC50 [11]: 400 nM |
| COc1ccc2c(c1)N(C)C1c3cc4cc(OC)ccc4n3CCN1C2=O (configuration not stated) | 180 µM | > 200 µM | 30.8 µM |  |
| COc1ccc2c(c1)c(C)c1n2CCN2C(=O)c3cc(F)ccc3N(C)C12 (configuration not stated) | 21.9 µM | 132 µM | 13.2 µM |  |
| COc1ccc2c(c1)cc1n2CCN2C(=O)c3cc(Br)ccc3N(C)C12 (configuration not stated) | > 200 µM | > 200 µM | > 200 µM |  |
| Cc1ccc2c(c1)c(Br)c1n2CCN2C(=O)c3ccccc3N(C)C12 (configuration not stated) | 3.3 µM | 12.3 µM | 14.1 µM |  |
| CN1c2ccc(F)cc2C(=O)N2CCn3c(cc4cc(OC5CCCCC5)ccc43)C21 (configuration not stated) | 66.8 µM | 50.1 µM | 174 µM |  |
| COc1cc2cc3n(c2c(OC)c1OC)CCN1C(=O)c2ccccc2N(C)C31 (configuration not stated) | > 200 µM | > 200 µM | > 200 µM |  |
| CN1c2ccccc2C(=O)N2CCn3c(cc4cc(Br)ccc43)C21 (configuration not stated) | 7.3 µM | 15.9 µM | 15.2 µM |  |
| COc1ccc2c(c1)c(Br)c1n2CCN2C(=O)c3cc(F)ccc3N(C)C12 (configuration not stated) | 9.2 µM | 89.1 µM | 12.3 µM |  |
| Cc1ccc2c(c1)cc1n2CCN2C(=O)c3ccccc3N(C)C12 (configuration not stated) | 0.03 µM | 13.3 µM | > 200 µM | inhibition [12]: inactive; inhibition [13]: Active |
| CN1c2ccccc2C(=O)N2CCn3c(cc4ccc(Cl)cc43)C21 (configuration not stated) | > 200 µM | > 200 µM | > 200 µM |  |
| COc1ccc2c(c1)c(CO)c1n2CCN2C(=O)c3cc(C)ccc3N(C)C12 (configuration not stated) | 5.8 µM | 41.5 µM | 72.1 µM |  |
| COc1ccc2c(c1)cc1n2CCN2C(=O)c3ccccc3N(C)C12 (configuration not stated) | 12 µM | 20.2 µM | 2.7 µM |  |
| CN1c2ccccc2C(=O)N2CCn3c(cc4cc(O)ccc43)C21 (configuration not stated) | 44.3 µM | 16.8 µM | 14.5 µM |  |
| CN1c2ccn(C)c2C(=O)N2CCn3c(cc4cc(O)ccc43)C21 (configuration not stated) | > 200 µM | > 200 µM | > 200 µM |  |
| Cc1ccc2c(c1)cc1n2CCN2C(=O)c3cc(F)ccc3N(C)C12 (configuration not stated) | 0.06 µM | 1 µM | 22.8 µM |  |
| COc1ccc2c(c1)cc1n2CCN2C(=O)c3cc(C)ccc3N(C)C12 (configuration not stated) | 19.4 µM | > 200 µM | > 200 µM |  |
| CN1c2ccccc2C(=O)N2CCn3c(cc4ccccc43)C21 (configuration not stated) | 47.5 to 48.5 µM | > 200 µM | 21.5 µM | inhibition [12]: inactive; inhibition [13]: Active |
| COc1ccc2c(c1)N(C)C1c3cc4ccccc4n3CCN1C2=O (configuration not stated) | 124 µM | > 200 µM | 24.3 µM |  |
| CN1c2ccsc2C(=O)N2CCn3c(cc4cc(O)ccc43)C21 (configuration not stated) | 106 µM | 66.8 µM | 30.3 µM |  |
| COc1ccc2c(c1)c(CO)c1n2CCN2C(=O)c3cc(F)ccc3N(C)C12 (configuration not stated) | 5.6 µM | 22.8 µM | 6.6 µM |  |
| CN1c2ccccc2C(=O)N2CCc3c([nH]c4ccccc34)[C@H]21 | > 200 µM | 22.1 µM | > 200 µM |  |
| COc1ccc2c(c1)cc1n2C(C)(C)CN2C(=O)c3cc(F)ccc3N(C)C12 (configuration not stated) | 1.5 µM | 10.7 µM | > 200 µM |  |

| SMILES | IC50 [2] | IC50 [6] | IC50 [8] | also measured |
| --- | --- | --- | --- | --- |
| COc1ccc2c(c1)cc1n2CCCN2C(=O)c3ccccc3N(C)C12 (configuration not stated) | 56 µM | 196 µM | 32 µM |  |
| CN1c2ccc(F)cc2C(=O)N2CCn3c(cc4cc(Br)ccc43)C21 (configuration not stated) | 28.5 µM | 97.6 µM | > 200 µM |  |
| COc1ccc2c(c1)cc1n2CCN2C(=O)c3c(ccn3C)N(C)C12 (configuration not stated) | 190 µM | > 200 µM | > 200 µM |  |
| COc1ccc2c(c1)c(C=O)c1n2CCN2C(=O)c3cc(C)ccc3N(C)C12 (configuration not stated) | 18.1 µM | 70.5 µM | > 200 µM |  |
| COc1ccc2c(c1)C(=O)N1CCn3c(cc4ccccc43)C1N2C (configuration not stated) | 49.2 µM | 168 µM | 15.6 µM |  |
| COc1ccc2c(c1)cc1n2CCN2C(=O)c3cc(N)ccc3N(C)C12 (configuration not stated) | > 200 µM | > 200 µM | > 200 µM |  |
| CN1c2ccccc2C(=O)N2CCn3c(cc4cc(F)ccc43)C21 (configuration not stated) | > 200 µM | > 200 µM | > 200 µM |  |
| COc1ccc2c(c1)c(CN1CCN(C)CC1)c1n2CCN2C(=O)c3cc(F)ccc3N(C)C12 (configuration not stated) | 5.5 µM | 5.82 µM | 32.9 µM |  |
| CN1c2ccc(F)cc2C(=O)N2CCn3c(cc4cc(OC5CCC5)ccc43)C21 (configuration not stated) | 34.1 µM | > 200 µM | 98.5 µM |  |
| CN1c2ccc(F)cc2C(=O)N2CCn3c(cc4cc(OC(F)(F)F)ccc43)C21 (configuration not stated) | 0.83 µM | > 200 µM | 95.5 µM |  |
| CN1c2ccc(F)cc2C(=O)N2CCn3c(cc4cc(Cl)ccc43)C21 (configuration not stated) | 6.7 µM | 143 µM | 53 µM |  |
| CN1c2ccc(F)cc2C(=O)N2CCn3c(cc4cc(OC5CCCC5)ccc43)C21 (configuration not stated) | 57.9 µM | > 200 µM | > 200 µM |  |
| COc1ccc2c(c1)cc1n2CCN2C(=O)c3sccc3N(C)C12 (configuration not stated) | 9.5 µM | 44.6 µM | 47 µM |  |
| CN1c2ccccc2C(=O)N2CCn3c(cc4cc(Cl)ccc43)C21 (configuration not stated) | 4.4 µM | 13.5 µM | 27.7 µM | inhibition [12]: inactive; inhibition [13]: Active |
| CN1c2ccccc2C(=S)N2CCn3c(cc4cc(F)ccc43)C21 (configuration not stated) | > 200 µM | > 200 µM | > 200 µM |  |
| CN1c2ccccc2C(=O)N2CCCn3c(cc4cc(O)ccc43)C21 (configuration not stated) | > 200 µM | > 200 µM | 111 µM |  |
| [2H]C([2H])([2H])Oc1ccc2c(c1)cc1n2CCN2C(=O)c3cc(F)ccc3N(C)C12 (configuration not stated) | 0.01 µM | 11.4 µM | 31.3 µM |  |
| COc1ccc2c(c1)N(C)C1c3cc4cc(Br)ccc4n3CCN1C2=O (configuration not stated) | > 200 µM | > 200 µM | > 200 µM |  |
| COc1ccc2c(c1)c(C=O)c1n2CCN2C(=O)c3cc(F)ccc3N(C)C12 (configuration not stated) | > 200 µM | > 200 µM | 59.2 µM |  |
| COc1ccc2c(c1)cc1n2CCN2C(=O)c3cc(OC)c(OC)cc3N(C)C12 (configuration not stated) | > 121 µM | 23.8 µM | > 200 µM |  |
| CSc1ccc2cc3n(c2c1)CCN1C(=O)c2cc(F)ccc2N(C)C31 (configuration not stated) | 9.4 µM | 85.8 µM | 8.3 µM |  |
| COc1ccc2c(c1)cc1n2CCN2C(=O)c3cc(Cl)ccc3N(C)C12 (configuration not stated) | 61.3 µM | > 200 µM | > 200 µM |  |
| COc1ccc2c(c1)cc1n2C(C)(C)CN2C(=O)c3ccccc3N(C)C12 (configuration not stated) | 6.2 µM | 86.4 µM | 181 µM |  |
